A selection: hits, their analogues and other compounds. The true share with any hit is near 1.7%.
CAL PDZ FP-1 – blocks peptide binding to human CAL PDZ domain | Q9HD26 | purified CAL PDZ, TMR-peptide fluorescence polarization, 1 h | inhibition, % at 20 µM | 330,000 tested, 0.02% active | AID 504414;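 active means highest replicate inhibition of at least 40%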;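 further: plate controls were DMSO neutral control wells for no effect and unlabeled competitor peptide control wells for full effect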
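System: tagged CAL PDZ domain. Schedule: 1 h room-temperature incubation prior to read. Signal: fluorescence polarization (mP). Measure: percent inhibition from loss of millipolarization.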
CAL PDZ FP-2 – blocks peptide binding to the human CAL PDZ domain | Q9HD26 | purified CAL PDZ, TMR-peptide fluorescence polarization, 1 h | inhibition, % at 24.9 µM | 300,000 tested, 0.92% active;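 active means mean inhibition of at least 30% with at least half of replicates also reaching 30%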;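 further: 0% = DMSO neutral control and 100% = excess unlabeled competitor peptide PRC23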
APOBEC3A inh – inhibitors of human APOBEC3A DNA deaminase; AID 493011; recombinant A3A, FAM/TAMRA ssDNA deamination fluorescence; 330,000 tested, 0.41% active; inhibition, % at 20 µM;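 active means at least 40% inhibition at 20 µM here, with at most 30% in a related deaminase screen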;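 further: plate controls were A3A with DMSO for no effect and wells lacking A3A enzyme for full effect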
Target sequence (P31941 whole entry, looked up): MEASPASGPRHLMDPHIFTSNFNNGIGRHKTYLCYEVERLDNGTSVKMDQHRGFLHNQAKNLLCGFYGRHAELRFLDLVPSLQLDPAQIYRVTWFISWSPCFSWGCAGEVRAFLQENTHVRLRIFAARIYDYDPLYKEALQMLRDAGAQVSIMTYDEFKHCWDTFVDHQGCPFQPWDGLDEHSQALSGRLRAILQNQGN
C-LANA FP – inhibitors of KSHV LANA C-terminal domain DNA binding | MBP-C-LANA/FAM-LBS DNA binding, fluorescence polarization | inhibition, % at 9 µM | 340,000 tested, 0.078% active;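 active means highest replicate inhibition at or above 60% at 9 µM, even if other replicates fall short; inactive means all replicates below 60% inhibition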;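 further: 0% = neutral control wells and 100% = 4 µM acridine orange control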
Keap1-Nrf2 PPI – Keap1-Nrf2 (human) interaction inhibition; Keap1 Kelch-Nrf2 peptide fluorescence polarization, 1536-well; inhibition, % at 9.4 µM; 340,000 tested, 0.15% active; AID 504523; in the data active means inhibition above about 12%;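 further: human Keap1 Kelch domain with fluorescein labeled Nrf2 9mer peptide probe; 0% = neutral control wells and 100% = peptide positive control; higher means more block of Keap1 binding to Nrf2 peptide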
APOBEC3G inh – APOBEC3G (human) deaminase inhibition; recombinant A3G, ssDNA deamination FAM/TAMRA fluorescence; inhibition, % at 20 µM; 330,000 tested, 0.28% active; AID 493012;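 active means inhibition of at least 40% at 20 µM, with no more than 30% in the related APOBEC3A deaminase screen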;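 further: plate controls were DMSO wells with A3G for no effect and wells lacking A3G enzyme for full effect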
Target sequence (Q9HC16 whole entry, looked up): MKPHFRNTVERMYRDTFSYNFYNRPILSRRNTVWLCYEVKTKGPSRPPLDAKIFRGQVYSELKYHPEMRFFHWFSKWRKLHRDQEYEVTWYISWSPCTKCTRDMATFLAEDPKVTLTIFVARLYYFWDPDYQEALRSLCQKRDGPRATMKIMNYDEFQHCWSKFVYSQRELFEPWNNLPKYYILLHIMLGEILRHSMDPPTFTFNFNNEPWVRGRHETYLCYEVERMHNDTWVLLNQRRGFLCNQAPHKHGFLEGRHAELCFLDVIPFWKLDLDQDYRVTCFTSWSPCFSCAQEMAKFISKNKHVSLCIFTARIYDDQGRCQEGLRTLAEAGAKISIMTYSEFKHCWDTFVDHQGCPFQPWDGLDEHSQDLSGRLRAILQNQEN
The depositor's hits bear a star; x = no result shown; + = active, no number; ! = not confirmed by another sample.

SMILES	CAL PDZ FP-1	CAL PDZ FP-2	APOBEC3A inh	C-LANA FP	Keap1-Nrf2 PPI	APOBEC3G inh
Cc1ccc2c(c1)C(c1ccccc1)N(C(=O)c1ccccc1[N+](=O)[O-])CC(=O)N2 (centres undefined)	-0.3	70.5*	x	-0.7	0.2	x
CCOC(=O)c1c(-c2ccccc2Cl)cn2ccccc12	-1.0	x	0.9	-0.1	4.2	-5.9
O=C(O)c1cccc(-n2c(/C=C/c3ccccc3)nc3ccccc3c2=O)c1	-2.6	-2.0	-0.2	-0.1	-4.8	-0.6
O=C(CN1CCN(CC(=O)Nc2cccc(F)c2)CC1)Nc1ccc(-c2ccccc2)cc1	-1.0	58.3*	21.9	-1.4	0.3	4.4
COc1cc(Br)c(C(=O)c2nccc3cc(OC)c(OC)cc23)cc1OC	71.1*	-2.5	-0.7	0.4	-6.2	-2.4
CCN(Cc1ccc2c(c1)OCCO2)C(=O)CN1C(=O)NC2(CCCCC2)C1=O	-1.8	0.5	0.0	-0.2	-0.9	-4.1
CCn1ncc(/C=N/N=C2\CCC3C4CCc5cc(O)ccc5C4CCC23C)c1C (centres undefined)	0.0	46.5*	-3.9	1.3	3.7	-2.9
CC(=O)c1ccccc1NC(=O)COC(=O)CN1C(=O)C2CCCCC2C1=O (centres undefined)	-0.7	40.0*	-2.0	-2.3	0.5	-2.4
CCOc1cccc2c1OC1(C)CC2NC(=O)N1c1cccc(Cl)c1 (centres undefined)	x	92.8*	-1.7	-0.5	2.1	-7.1
Cn1c(CCC(=O)Nc2ccc(S(C)(=O)=O)cc2)nc2cc(S(=O)(=O)N3CCOCC3)ccc21	0.1	-0.5	x	-1.4	-3.6	x
O=C1C=C(c2ccc3ncccc3c2)C[C@@H](c2ccc3c(c2)OCO3)C1	-1.9	-3.9	-0.7	-0.9	-0.7	8.8
Cc1cc(C(=O)NNS(=O)(=O)c2cc(C(=O)O)ccc2Cl)c(C)n1-c1ccccc1	-0.9	38.6*	27.7	2.4	-3.8	7.0
O=C(NC1CCN(C(=O)Nc2cccc(Cl)c2)CC1)c1ccco1	-0.1	58.1*	-2.7	-1.0	-5.0	-6.2
COc1ccc(NC(=O)[C@@H]2CCCN2C(=O)c2cccs2)cc1S(=O)(=O)N1CCCCC1	0.3	-3.8	-1.8	-0.1	-6.4	-11.8
Cc1cccc(N(Cc2ccccc2)C(=O)CN2C(=O)NC3(CCCC3)C2=O)c1	-0.5	-1.8	-1.4	0.3	0.0	-5.9
CCOc1ccc(NS(=O)(=O)c2ccc(NC(=O)c3ccccc3C(=O)O)cc2)cc1	-0.4	75.8*	1.1	0.5	0.9	6.7
CC1=NN2C(=N)/C(=C\c3ccc(SCc4ccccc4)o3)C(=O)N=C2S1	-0.9	55.1*	3.1	2.9	-1.6	-4.8
Cc1nn(-c2ccccc2)c(=S)c2ccccc12	-0.9	0.1	0.6	0.6	0.7	-3.9
CN(C)C(=O)c1ccc(NC(=O)c2ccc(-c3ccc(Cl)cc3)o2)cc1	-2.9	61.6*	26.1	1.9	2.5	-3.0
Cc1nnc(SCC(=O)NC2CCCCC2)s1	-1.3	-3.8	-4.7	0.8	-3.3	-7.6
COCCNc1nc2c(c(=O)n(Cc3ccccc3F)c(=O)n2C)n1C	0.2	-1.3	-6.6	-1.3	-1.6	-7.1
CC(C)C[C@@H](CN)NC(=O)c1nc[nH]c1C(=O)N[C@@H](CC(C)C)C(=O)CNC[C@H](C)NC(=O)c1nc[nH]c1C(=O)N[C@@H](C)C(=O)O	1.9	-4.5	x	-0.7	-0.6	x
CN(c1ccc(OCC(=O)OCC(=O)Nc2ccc([N+](=O)[O-])cc2)cc1)S(=O)(=O)c1cccs1	-0.4	94.6*	x	1.4	2.6	x
O=C(CNC(=S)N(Cc1ccccc1)Cc1cccnc1)N1CCOCC1	-1.3	-4.8	1.6	2.1	3.9	-3.6
Cc1ccc(C)c(NC(=O)C2CC(O)CN2C(=O)OCc2ccccc2)c1 (centres undefined)	-1.0	0.4	-1.6	0.0	0.5	-6.3
SMILES	CAL PDZ FP-1	CAL PDZ FP-2	APOBEC3A inh	C-LANA FP	Keap1-Nrf2 PPI	APOBEC3G inh
COc1ccc(NC(=O)CC(CC(=O)O)c2cc(OC)c(OC)c(OC)c2)cc1 (centres undefined)	0.1	59.4*	1.1	-1.5	-3.5	2.6
CCN(CC)C(=S)SC1CCCCN(C(=O)c2ccccc2)C1=O (centres undefined)	-0.2	6.0	-2.6	22.1	2.1	-1.5
CCN(CC)CCNC(=O)C(=O)Nc1ccc(C(=O)OC)cc1	-0.6	+	-1.0	-0.5	2.9	-8.7
COC(=O)c1sc(-c2ccc(Cl)cc2)cc1NC(=O)COCC(=O)O	-3.6	47.9*	-2.7	0.9	1.9	-5.9
CC(=O)C1=C(O)C(CSCc2ccccc2)N(C)C1=O (centres undefined)	-1.0	-0.5	x	-4.9	-1.9	x
CCn1cc(C(=O)N[C@H](C(=O)O)C(C)C)c(=O)c2cc3c(cc21)OCO3	x	46.3*	-0.3	-0.7	3.6	-4.5
COc1ccc(NC(=O)CN(C)CC(=O)N2CC(=O)Nc3ccccc32)cc1	-0.4	8.3	3.5	-0.7	-3.3	0.2
COc1cc(/C=N/Nc2ccc(Cl)c(C(=O)O)c2)ccc1OC(=O)c1ccccc1F	-0.7	41.8*	-0.9	0.9	0.3	1.8
Cc1cc(C(=O)NNC(=O)c2ccc(C(F)(F)F)cc2)no1	-0.1	59.6*	-2.5	-0.7	1.4	-6.1
CCOC(=O)C(Cc1ccccc1)c1ccnc2ncnn12 (centres undefined)	0.4	34.0*	4.1	1.8	-6.1	-2.6
O=C(O)c1ccc(/C=C/c2nc3ccccc3c(=O)[nH]2)cc1	1.7	+	1.3	0.3	-1.5	-2.7
CCC1CN(C(=O)N2CCC(C(=O)NCc3cccc(OC)c3OC)CC2)c2cc(C)ccc2O1 (centres undefined)	-0.5	2.8	-1.0	1.2	-5.5	0.8
Cc1ccc(Oc2ccccc2NC(=O)C2=COCCO2)cc1	-2.0	0.4	-2.3	0.3	-1.5	-7.2
Cc1cccc(NC(=O)C2CCN(S(C)(=O)=O)CC2)c1C	-4.4	55.3*	-8.5	0.5	-1.9	-9.3
CCOC(=O)C1=CN(Cc2ccco2)S(=O)(=O)N(CC)C1c1ccc(C(F)(F)F)cc1 (centres undefined)	-0.4	78.5*	1.0	-0.7	-1.2	1.6
Cc1ccc(NC(=S)N(CCCN2CCCC2)Cc2cccn2Cc2ccc(Cl)cc2)cc1C	-2.4	78.9*	-9.3	-1.4	-2.0	-6.1
Cc1cc2oc(=O)cc(CN3CCOCC3)c2cc1C(C)C	-1.0	62.3*	-6.4	-0.2	-2.2	-12.4
O=C(c1ccc(OC2CCN(C/C=C/c3ccccc3)CC2)cc1)N1CCCCC1	13.5	36.7*	-1.8	0.6	-7.1	-7.7
CCOC(=O)c1sc(N)c(C(=O)OC)c1C	-2.1	-2.0	-3.4	-2.4	3.1	-5.6
Cc1ccccc1C(=O)c1cccn1CC(=O)NCCC1=CCCCC1	-0.3	56.5*	3.2	-1.2	0.4	1.2
Cc1ccc(NC(=O)OCCNC(=O)OC(C)C)cc1	0.4	37.6*	4.7	-1.3	-5.2	-3.2
CSCC[C@H](NS(=O)(=O)c1ccc(C)cc1)C(=O)N1CCC(C(=O)N[C@@H](Cc2ccc(O)cc2)C(=O)O)CC1	0.6	0.9	-1.4	-0.6	2.3	-8.1
O=C1C2C3C=CC(C3)C2C(=O)N1c1ccc2ccccc2c1 (centres undefined)	-0.8	-2.9	1.3	2.7	3.3	-2.2
CN(C(=O)COC(=O)CSCc1cccc(Cl)c1)c1c(N)n(Cc2ccccc2)c(=O)[nH]c1=O	0.0	-10.7	10.5	4.3	3.6	-0.7
O=C(N/N=C/c1ccccn1)c1ccncc1	-0.5	x	0.5	0.9	1.0	-4.6
COC(=O)c1c(N2C(=O)[C@H]3[C@@H](C2=O)[C@]2(C(=O)Nc4c2ccc(C)c4C)N2CCC[C@@H]32)sc(C)c1C	-0.7	1.0	-2.0	-2.8	-4.3	-4.2
